≈ marks a conversion by molar mass, not a printed value.
What was measured:
CCRF-CEM = test: In vitro cytotoxicity against CCRF-CEM cells; assay type: functional, cell-based; conditions: Homo sapiens
Method in brief: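 CCRF-CEM cells were grown in culture for 72 h with compound. The value is the concentration that inhibited growth to 50% of control growth.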

Mus musculus [1] = test: In vivo antitumor activity against subaxillary implanted 6C3HED lymphosarcoma implanted in C3H mice at a dose of 300 mg/kg administered perorally twice daily for a period of 8 days.; assay type: functional; conditions: 192 h, route oral
Method in brief: (§1)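 6C3HED lymphosarcoma was carried in C3H mice. Compound was dosed at the stated route and schedule for 8 days (daily, twice daily, or days 1, 3, 5, 7) and tumor growth inhibition was scored against controls. The table value is the lowest dose giving >80% inhibition, or the highest dose tested. Deaths per group were recorded.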

Mus musculus [2] = test: (§2) In vivo antitumor activity of compound against subaxillary implanted 6C3HED lymphosarcoma implanted in C3H mice at a dose of 75 mg/kg administered perorally twice daily for a period of 8 days.; assay type: functional; conditions: route oral
Method in brief: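 Oral dosing twice daily for 8 days in C3H mice bearing 6C3HED lymphosarcoma. Read-out is percent tumor growth inhibition relative to controls, with deaths per group also recorded. The full in vivo protocol is given in an earlier report.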

[3] = % dose converted to 2-amino-5-chlorophenyl sulfate; assay type: ADME
Method in brief: (§3)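 Groups of two to four mice received single 100 mg/kg oral doses of each compound. Urine was pooled over 0-24 h, and the 2-amino-5-chlorophenyl sulfate excreted in 24 h per mouse was quantified as the marker of p-chloroaniline release.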

[4] = % dose converted to 4-(S-amino-N-{[(4-chlorophenyl)amino]carbonyl}sulfonimidoyl)benzoic acid (compound 41); assay type: ADME
Mus musculus [5] = test: as §2; assay type: functional; conditions: 192 h, route oral; method in brief: as §1
Mus musculus [6] = test: In vivo antitumor activity against subaxillary implanted 6C3HED lymphosarcoma implanted in C3H mice at a dose of 150 mg/kg administered perorally twice daily for a period of 8 days.; assay type: functional; conditions: for Inhibition: route oral, 150 mg/kg; for inhibition in vivo at 150 mg/kg: Mus musculus, 6C3HED, po, 192 h; method in brief: as §1
[7] = (§4) Metabolic breakdown to the o-sulfate of p-chloroaniline (2-amino-5-chlorophenyl sulfate) by giving 100 mg/kg oral doses of the compound; assay type: ADME, organism-based; set-up: dose 100 mg/kg, route oral; conditions: in vivo; method in brief: as §3
Mus musculus [8] = test: In vivo antitumor activity of compound against subaxillary implanted 6C3HED lymphosarcoma implanted in C3H mice at a dose of 150 mg/kg administered intraperitoneally daily for a period of 8 days.; assay type: functional; conditions: ip, 192 h, route intraperitoneal; method in brief: as §1
Mus musculus [9] = test: as §4; assay type: functional; method in brief: as §3
Mus musculus [10] = test: In vivo antitumor activity of compound against subaxillary implanted 6C3HED lymphosarcoma implanted in C3H mice at a dose of 25 mg/kg administered perorally daily for a period of 8 days.; assay type: functional; conditions: 192 h, route oral; method in brief: as §1
Mus musculus [11] = test: In vivo antitumor activity of compound against subaxillary implanted 6C3HED lymphosarcoma implanted in C3H mice at a dose of 50 mg/kg administered perorally twice daily for a period of 8 days.; assay type: functional; conditions: 192 h, route oral; method in brief: as §1
Mus musculus [12] = test: In vivo antitumor activity of compound against subaxillary implanted 6C3HED lymphosarcoma implanted in C3H mice at a dose of 300 mg/kg administered intraperitoneally daily for a period of 8 days.; assay type: functional; conditions: ip, 192 h, route intraperitoneal; method in brief: as §1
Mus musculus [13] = test: In vivo antitumor activity of compound against subaxillary implanted 6C3HED lymphosarcoma implanted in C3H mice at a dose of 25 mg/kg administered perorally twice daily for a period of 8 days.; assay type: functional; conditions: 192 h, route oral; method in brief: as §1
Mus musculus [14] = test: In vivo antitumor activity of compound against subaxillary implanted 6C3HED lymphosarcoma implanted in C3H mice at a dose of 4.0 mg/kg administered intraperitoneally twice daily for a period of 8 days.; assay type: functional; conditions: ip, 192 h, route intraperitoneal; method in brief: as §1
Mus musculus [15] = test: In vivo antitumor activity against subaxillary implanted 6C3HED lymphosarcoma implanted in C3H mice at a dose of 300 mg/kg administered perorally daily for a period of 8 days.; assay type: functional; conditions: 192 h, route oral; method in brief: as §1

Row | SMILES | IC50 (CCRF-CEM) | inhibition in vivo at 150 mg/kg (Mus musculus [6]) | other results
1 | CCCCN(C(C)=O)[S+]([O-])(=NC(=O)Nc1ccc(Cl)cc1)c1ccc(C)cc1 (centres undefined) | 12.5 µg/mL (≈ 29.6 µM) |  | inhibition in vivo at 300 mg/kg (Mus musculus [1]): 53%
2 | Cc1ccc([S+](N)([O-])=NC(=O)Nc2ccc(Cl)cc2)cc1 (single isomer, unassigned; (-)) |  |  | Lethality (Mus musculus [2]): 60%; Dose converted [3]: 4.7%; Dose converted [4]: 18%; inhibition in vivo at 75 mg/kg (Mus musculus [5]): 100%; Inhibition (Mus musculus [6]): 100%; Activity [7]: 0.58 µM
3 | CCCCN[S+]([O-])(=NC(=O)Nc1ccc(Cl)cc1)c1ccc(C)cc1 (centres undefined) | 0.4 µg/mL (≈ 1.05 µM) | 88% | 
4 | N[S+]([O-])(=NC(=O)Nc1ccc(Cl)cc1)c1ccc(C=O)cc1 (centres undefined) | 5.6 µg/mL (≈ 16.6 µM) |  | inhibition in vivo at 150 mg/kg (Mus musculus [8]): 80%
5 | Cc1ccc([S+](N)([O-])=NC(=O)Nc2ccccc2)cc1 (centres undefined) | > 20 µg/mL | 0% | 
6 | Cc1ccc([S+]([O-])(=NC(=O)Nc2ccc(Cl)cc2)NCC(C)C)cc1 (centres undefined) | 0.7 µg/mL (≈ 1.84 µM) |  | inhibition in vivo at 75 mg/kg (Mus musculus [5]): 85%
7 | O=C(Nc1ccc(Cl)cc1)NS(=O)(=O)c1ccc2c(c1)CCC2 [SULOFENUR] |  | 91% | Activity (Mus musculus [9]): 0.37 µM
8 | CN[S+]([O-])(=NC(=O)N(C)c1ccc(Cl)cc1)c1ccc(C)cc1 (centres undefined) | > 20 µg/mL | 91% | 
9 | CN[S+]([O-])(=NC(=O)Nc1ccc(Cl)cc1)c1ccc(C)c(C)c1 (centres undefined) | 16.2 µg/mL (≈ 46 µM) |  | inhibition in vivo at 25 mg/kg (Mus musculus [10]): 98%
10 | Cc1ccc([S+](N)([O-])=NC(=O)N(C)c2ccc(Cl)cc2)cc1 (centres undefined) | > 20 µg/mL | 83% | 
11 | Cc1ccc(S(=O)(=O)NC(=O)Nc2ccc(Cl)cc2)cc1 [LY-181984] |  | 93% | Activity (Mus musculus [9]): 1.02 µM
12 | COc1ccc(NC(=O)N=[S+](N)([O-])c2ccc(C)cc2)cc1 (centres undefined) | > 20 µg/mL |  | inhibition in vivo at 300 mg/kg (Mus musculus [1]): 0%
13 | Cc1ccc([S+](N)([O-])=NC(=O)Nc2ccc(Cl)cc2)cc1 (stereo in doubt; 16(+)) |  |  | Dose converted [3]: < 0.3%; Dose converted [4]: 17%; Inhibition (Mus musculus [6]): 5%
14 | CCCCN(C(C)=O)[S+]([O-])(=NC(=O)N(C(C)=O)c1ccc(Cl)cc1)c1ccc(C)cc1 (centres undefined) | 2.9 µg/mL (≈ 6.25 µM) |  | inhibition in vivo at 300 mg/kg (Mus musculus [1]): 10%
15 | N[S+]([O-])(=NC(=O)Nc1ccc(Cl)cc1)c1ccc(Cl)cc1 (centres undefined) | 12.3 µg/mL (≈ 35.7 µM) |  | inhibition in vivo at 50 mg/kg (Mus musculus [11]): 80%
16 | N[S+]([O-])(=NC(=O)Nc1ccc(Cl)cc1)c1ccc2c(c1)CCC2 (centres undefined) | > 20 µg/mL |  | inhibition in vivo at 150 mg/kg (Mus musculus [8]): 86%; Activity [7]: < 0.15 µM
17 | Cc1ccc([S+](N)([O-])=NC(=O)Nc2ccc(O)cc2)cc1 (centres undefined) | > 20 µg/mL |  | inhibition in vivo at 300 mg/kg (Mus musculus [12]): 11%
18 | Cc1ccc([S+]([O-])(=NC(=O)Nc2ccc(Cl)cc2)NCc2ccccc2)cc1 (centres undefined) | 8.7 µg/mL (≈ 21 µM) |  | inhibition in vivo at 300 mg/kg (Mus musculus [1]): 87%
19 | N[S+]([O-])(=NC(=O)Nc1ccc(Cl)cc1)c1ccc(CO)cc1 (centres undefined) | > 20 µg/mL |  | inhibition in vivo at 75 mg/kg (Mus musculus [5]): 99%
20 | CCc1ccc([S+](N)([O-])=NC(=O)Nc2ccc(Cl)cc2)cc1 (centres undefined) | > 20 µg/mL |  | inhibition in vivo at 25 mg/kg (Mus musculus [13]): 91%
21 | Cc1ccc([S+](N)([O-])=NC(=O)Nc2ccc(Cl)cc2)cc1C (centres undefined) | > 20 µg/mL |  | inhibition in vivo at 4 mg/kg (Mus musculus [14]): 97%
22 | Cc1ccc([S+](N)([O-])=NC(=O)Nc2ccc(Br)cc2)cc1 (centres undefined) | > 20 µg/mL | 100% | 
23 | Cc1ccc([S+](N)([O-])=NC(=O)Nc2ccc(C(F)(F)F)cc2)cc1 (centres undefined) | > 20 µg/mL |  | 
24 | N[S+]([O-])(=NC(=O)Nc1ccc(Cl)cc1)c1ccc(Br)cc1 (centres undefined) | 10.6 µg/mL (≈ 27.3 µM) | 89% | 
25 | CC(C)(C)c1ccc([S+](N)([O-])=NC(=O)Nc2ccc(Cl)cc2)cc1 (centres undefined) | 1.7 µg/mL (≈ 4.65 µM) |  | inhibition in vivo at 300 mg/kg (Mus musculus [1]): 11%
26 | Cc1ccc([S+]([O-])(=NC(=O)Nc2ccc(Cl)cc2)NCCO)cc1 (centres undefined) | > 20 µg/mL |  | inhibition in vivo at 300 mg/kg (Mus musculus [15]): 60%
27 | CC(=O)N(C(=O)N=[S+]([O-])(c1ccc(C)cc1)N(C)C(C)=O)c1ccc(Cl)cc1 (centres undefined) | 5.6 µg/mL (≈ 13.3 µM) | 83% | 

Reference: ChEMBL document CHEMBL1129963, “Sulfonimidamide analogs of oncolytic sulfonylureas” (J Med Chem, 1997)
